Shown are actives, neighbours in structure and some others; about 3.7% of the full set was active somewhere.
rCAG RNA binder – molecules binding r(CAG) RNA repeats; r(CAG) RNA repeat, TO-PRO-1 dye displacement fluorescence; inhibition, % at 3 µM; 1.3% of 370,000 active;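 active means inhibition above the plate cutoff, the mean of all test compounds on that plate plus 3 SD, cut at about 35% in these data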;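 further: 0% = DMSO alone and 100% = 100 µM mitoxantrone as full dye displacement; higher means more dye released from RNA so lower well fluorescence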
core dimer inh – blocks dimerization of HCV core protein | AID 1899 | 0.33% of 300,000 active | inhibition, % at 5 µM | TR-FRET GST/Flag-core106 dimerization, 1536-well;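 active means inhibition above the mean of all tested compounds plus 3 SD, set per screening campaign, cut at about 45% in these data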
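Assay system: Tagged HCV core106 pair (GST and Flag) | Buffer or medium: KF-containing HEPES buffer, pH 7.45, DTT, CHAPS, BSA | Also added: Eu donor and XL665 acceptor anti-tag antibodies | Dosing: One concentration, 5 µM, in 0.5% DMSO | Timing: 4 h at 22.5 °C | Technique: TR-FRET 671 and 617 nm emission | Repeats: Singlicate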
TAAR1 antag – human TAAR1 antagonism; 1.5% of 360,000 active; Q96RJ0; inhibition, % at 3 µM; CHO RD-HGA16 TAAR1, Fluo-8 calcium fluorescence, antagonist;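 active means inhibition above a per-plate cutoff, the mean inhibition of test compounds on that plate plus 3 SD, cut at about 49% in these data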;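 further: 0% = DMSO plus EC80 beta-PEA response and 100% = DMSO alone without agonist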
Target sequence (Q96RJ0 whole entry, looked up): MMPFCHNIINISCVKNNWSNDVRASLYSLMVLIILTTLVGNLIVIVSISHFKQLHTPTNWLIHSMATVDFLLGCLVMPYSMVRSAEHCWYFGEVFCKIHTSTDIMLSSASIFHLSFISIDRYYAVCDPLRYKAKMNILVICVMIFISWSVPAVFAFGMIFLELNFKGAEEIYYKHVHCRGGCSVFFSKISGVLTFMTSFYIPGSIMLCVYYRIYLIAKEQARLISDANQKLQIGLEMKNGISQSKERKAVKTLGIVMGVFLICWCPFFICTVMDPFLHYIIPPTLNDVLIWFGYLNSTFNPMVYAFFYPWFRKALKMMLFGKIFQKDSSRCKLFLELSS
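test system = CHO RD-HGA16 cells bearing hTAAR1 | replication = singlicate | controls = DMSO-only wells and EC80 β-PEA-stimulated wells | reagent = EC80 β-phenethylamine stimulus | read-out basis = percent inhibition of PEA-evoked calcium signal, max/basal emission ratio | schedule = seeding 17-24 h prior, 75-min 37 °C, 30-min RT dye loading | signal = kinetic Fluo-8 calcium fluorescence measurement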
TAAR1 ag – human TAAR1 agonism. Q96RJ0. CHO RD-HGA16 TAAR1, Fluo-8 calcium fluorescence; vehicle wells 0%, saturating PEA agonist 100%. activation, % at 3 µM. 0.99% of 360,000 active. AID 624467;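 active means activation above the mean activation of all test compounds in the run plus 3 SD, cut at about 38% in these data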
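Assay system: CHO-derived RD-HGA16 cells with stable Gα16 and human TAAR1; timing: 17-24 h seeding, 75 min 37 °C dye, 30 min RT; read-out: % activation from peak over basal fluorescence ratio, DMSO-to-PEA scaled; measured by: kinetic Fluo-8 calcium fluorescence; benchmarks: low control DMSO, high control PEA (EC100); doses: 3 µM single concentration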
HCV NS3 hel inh – blocks Hepatitis C virus NS3 helicase unwinding; NS3 helicase DNA unwinding, Cy5 molecular beacon fluorescence; inhibition, % at 10.9 µM; 0.56% of 290,000 active;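 active means inhibition above the mean of all tested compounds plus 3 SD, set per campaign, cut at about 35% in these data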;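 further: 0% = DMSO wells and 100% = thioflavine S control wells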
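Control set: DMSO versus 110 µM thioflavine S; Material: NS3 helicase fragment of HCV; Measured by: Cy5 fluorescence at 0 and 60 min, beacon hairpin quenching; Read-out basis: percent inhibition from t60/t0 fluorescence ratio; Times: reaction time 60 min, 25 °C; Repeats: single replicate; Compound dosing: single dose, 10.9 µM nominal final, DMSO 0.8% final.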
TAAR1 ag conf – confirmation of human TAAR1 agonists | shares compounds with TAAR1 ag | AID 651783 | activation, % at 3 µM | 82% of 2,400 active | CHO RD-HGA16 TAAR1, Fluo-8 calcium fluorescence; scaled: DMSO 0%, maximal phenethylamine 100%;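 active means activation above a cutoff set at the run's mean compound activation plus 3 SD, cut at about 39% in these data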
Ga16 nonsel ag – nonselective agonist in parental cells, TAAR1 agonist counter-screen; activation, % at 3 µM; AID 651787; 50% of 2,400 active; CHO-Ga16 parental, Fluo-8 calcium fluorescence; normalized to maximal ATP response, DMSO zero; shares compounds with TAAR1 ag;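 active means activation above the run cutoff, the mean activation over all tested wells plus 3 SD, cut at about 12% in these data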;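 further: 0% = DMSO wells and 100% = maximal ATP response on the peak over basal ratio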
TAAR1 desensitize – TAAR1 response desensitization, agonist counter-screen; shares compounds with TAAR1 ag; CHO RD-HGA16 hTAAR1, Fluo-8 calcium, beta-PEA response inhibition; inhibition, % at 3 µM; 46% of 2,400 active; AID 651951;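 active means inhibition above the run cutoff, the mean inhibition of all test compounds plus 3 SD, cut at about 49% in these data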;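 further: beta-PEA stimulus applied at its EC80; loss of beta-PEA calcium signal after compound pretreatment read as receptor desensitization; 0% = DMSO with beta-PEA at EC80 and 100% = DMSO alone without agonist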
Ga16 nonsel ant – nonselective Ga16 antagonist in TAAR1 agonist counter-screen; inhibition, % at 3 µM; shares compounds with TAAR1 ag; 39% of 2,400 active; CHO-Ga16 ATP-induced calcium, Fluo-8 fluorescence;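 active means inhibition above the plate's mean compound inhibition plus 3 SD, computed per plate, cut at about 22% in these data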;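 further: 0% = EC80 ATP with DMSO and 100% = DMSO wells without ATP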
Active calls of the source: *; . = no result shown.

SMILES	rCAG RNA binder	core dimer inh	TAAR1 antag	TAAR1 ag	HCV NS3 hel inh	TAAR1 ag conf	Ga16 nonsel ag	TAAR1 desensitize	Ga16 nonsel ant
COc1ccc(OC)c(S(=O)(=O)N2CCCC(c3noc(-c4ccc(C)cc4)n3)C2)c1 (configuration not stated)	3	.	.	.	.	.	.	.	.
CCCc1nc(SCC(=O)c2ccc3c(c2)NC(=O)CO3)[nH]c(=O)c1CC	1	.	-4	11	.	.	.	.	.
O=C(NNC(=S)NC(=O)c1sc2ccccc2c1Cl)c1ccc(Cl)cc1	25	15	50*	91*	28	163*	141*	106*	103*
CC1=NN(C(N)=S)C(=O)C1N=Nc1c(C)cc(C)cc1C (configuration not stated)	5	17	-7	3	-2	.	.	.	.
Cc1ccc(C(=O)NCCNc2ccc(Cl)cc2[N+](=O)[O-])o1	-3	1	3	7	-2	.	.	.	.
Cc1cc(C)nc(/N=C(\N)Nc2ccc(F)c([N+](=O)[O-])c2)n1	6	-4	71*	68*	-10	63*	38*	70*	39*
CCN(CC)CCc1c(C)[nH]c(C(=O)OCc2ccccc2)c1C	-6	2	26	71*	-7	73*	1	74*	2
CC1(C)CC(=O)C(C=NCCc2ccc(O)cc2)=C(O)C1	-1	-3	32	66*	0	106*	0	79*	-4
Fc1ccccc1N1CCN(C(c2cccs2)c2nnnn2CCc2ccccc2)CC1 (configuration not stated)	0	0	27	77*	-2	83*	0	56*	6
CC(C)CN1C(=O)C[C@]2(C(=O)N(C)c3ccc(NC(=O)C(C)(C)C)cc32)C1c1ccccc1 (some centres not stated)	0	.	.	.	.	.	.	.	.
CC(CCN1CCC(C(O)(c2ccccc2)c2ccccc2)CC1)Oc1ccc(C#N)cc1F (configuration not stated)	4	.	.	.	.	.	.	.	.
CCOc1ccc(-c2c(C(=O)N/N=C/c3ccco3)nnn2-c2nonc2N)cc1	6	-1	-13	92*	23	64*	49*	16	6
C/C(NCCc1ccccc1)=C1/CCOC1=O	1	.	90*	91*	.	98*	0	88*	3
CC1C(c2ccccc2)OCCN1C(=S)Nc1ccc(S(=O)(=O)N2CCCCC2)cc1 (configuration not stated)	6	.	10	55*	.	56*	7	34	32*
Cc1ccc(C)c(Nc2c([N+](=O)[O-])ccc3nonc23)c1	-1	10	-4	72*	8	66*	40*	-8	-12
Cc1oc(-c2cccs2)nc1CS(=O)CC(=O)NCCc1ccccc1 (configuration not stated)	8	15	-21	58*	5	73*	4	34	4
Cc1cc(N2CCN(C(=O)OC(C)(C)C)C[C@@H]2C)ccc1N1CCS(=O)(=O)CC1	1	.	-17	3	.	.	.	.	.
COC(=O)[C@]12C[C@H](CC(=O)NCCc3ccccc3OC)C(=O)N(Cc3ccc4c(c3)OCO4)C1=C[C@H](COCc1ccccc1)O[C@@H]2C	7	.	.	.	.	.	6	.	12
COc1ccccc1C(=O)NC(=S)Nc1ccc(N2CCN(C(=O)c3ccco3)CC2)cc1	3	11	-4	4	9	.	.	.	.
CCCNC(=O)C1CC2Cn3c(nc4ccccc43)C2N1C (configuration not stated)	0	7	12	10	.	.	.	.	.
CCCOc1ccc(NC(=O)C2CC(=O)N3CCCN=C3S2)cc1 (configuration not stated)	13	7	7	0	1	.	.	.	.
O=c1ccnc(NCCc2ccccc2)[nH]1	4	-2	.	.	-9	.	2	.	6
CCOC(=O)C1C(=O)C=C(/C=C/c2ccc(N(C)C)cc2)CC1c1ccccc1 (configuration not stated)	-7	16	70*	79*	2	69*	85*	85*	84*
Cc1cc(N/N=C/c2ccccc2O)nc(N2CCOCC2)n1	1	-1	42	43*	-16	66*	2	82*	17
O=C(NCCn1cc(SCC(=O)N2CCOCC2)c2ccccc21)c1c(F)cccc1F	3	-5	28	7	11	.	.	.	.
SMILES	rCAG RNA binder	core dimer inh	TAAR1 antag	TAAR1 ag	HCV NS3 hel inh	TAAR1 ag conf	Ga16 nonsel ag	TAAR1 desensitize	Ga16 nonsel ant
OC(c1ccccc1)(c1ccccc1)C1CCN(CCCOc2cc(F)cc(F)c2)CC1	1	.	33	49*	.	35	32*	49*	46*
COC(=O)C1=C(C)N(Cc2ccccc2C(F)(F)F)C(=NCc2ccc3c(c2)OCO3)NC1CCc1ccccc1 (configuration not stated)	10	.	14	17	.	.	.	.	.
Brc1ccc(C2=CC(c3cccs3)n3ncnc3N2)cc1 (configuration not stated)	-216	10	110*	164*	-2	36	51*	62*	57*
Cc1cccc(NC(=O)c2sc3nc(-c4ccccc4)cn3c2C)n1	1	0	46	12	-12	.	.	.	.
CCN(CC)c1ccc(C(=C2C=CC(=[N+](CC)CC)C=C2)c2ccc(N(CC)CC)cc2)cc1	22	.	95*	50*	.	68*	45*	92*	84*
COC(=O)[C@]12C[C@H](CC(=O)NCc3ccc(C)o3)C(=O)N(Cc3ccco3)C1=C[C@H](C(C)C)O[C@@H]2C1CC1	-2	.	.	.	.	.	.	.	.
Cc1ccc(S(=O)(=O)Nc2nc(C)c(C(=O)NNS(=O)(=O)c3ccccc3)s2)cc1	14	-1	-3	-2	3	.	.	.	.
Cc1sc2nc(COC(=O)CNC(=O)c3ccccc3Cl)[nH]c(=O)c2c1C	5	.	.	.	.	.	.	.	.
COc1ccccc1/C=N/NC(=O)c1ccccc1Cl	2	-12	1	-1	-5	.	.	.	.
Cc1ccc(S(=O)(=O)N2CCOCC(=O)NCCOCCNC(=O)COCC2)cc1	-1	.	-2	0	-3	.	.	.	.
COc1ccc(C(CCNC(C)c2ccccc2)c2ccc(F)cc2)cc1 (configuration not stated)	3	-9	15	51*	-92	66*	35*	38	34*

Screening data: PubChem BioAssay, The Scripps Research Institute Molecular Screening Center
